In one series the target is Acrosin (Homo sapiens, UniProt P10323). Description: Inhibition of human acrosin and control activity being 11.3 umol/min/mg. The note with it: read-out: I50.
Another series has as its target Serine protease 1 (Homo sapiens, UniProt P07477). Description: Inhibition of human trypsin and the control activity being 7.3 umol/min/mg. Conditions: read-out: I50.
The nature of series [1]: Lethal dose that produces death in 50% of mice within 24 hr after acute treatment. The note with it: mouse, in vivo. Format: toxicity, organism-based. An outline of the steps:
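Mature male Swiss Webster albino mice, minimum body weight 25 g; compounds suspended in 5% gum acacia and given as a single intraperitoneal injection at 0.1 mL/10 g body weight. Deaths scored within 24 h. LD50 taken from dose-response curves by the Litchfield and Wilcoxon method, with 95% confidence limits.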

The structures appear in SMILES notation.

Sequence of Serine protease 1 (P07477 whole entry): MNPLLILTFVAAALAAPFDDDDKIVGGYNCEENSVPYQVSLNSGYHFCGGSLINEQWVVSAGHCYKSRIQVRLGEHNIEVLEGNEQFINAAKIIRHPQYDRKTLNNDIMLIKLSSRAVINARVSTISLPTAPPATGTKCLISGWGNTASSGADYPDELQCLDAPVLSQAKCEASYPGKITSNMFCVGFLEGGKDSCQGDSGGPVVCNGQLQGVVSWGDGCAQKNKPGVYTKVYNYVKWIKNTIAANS
Sequence of Acrosin (P10323 20-42 limits assumed): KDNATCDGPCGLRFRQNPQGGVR
Sequence of Acrosin (P10323 43-343 limits assumed): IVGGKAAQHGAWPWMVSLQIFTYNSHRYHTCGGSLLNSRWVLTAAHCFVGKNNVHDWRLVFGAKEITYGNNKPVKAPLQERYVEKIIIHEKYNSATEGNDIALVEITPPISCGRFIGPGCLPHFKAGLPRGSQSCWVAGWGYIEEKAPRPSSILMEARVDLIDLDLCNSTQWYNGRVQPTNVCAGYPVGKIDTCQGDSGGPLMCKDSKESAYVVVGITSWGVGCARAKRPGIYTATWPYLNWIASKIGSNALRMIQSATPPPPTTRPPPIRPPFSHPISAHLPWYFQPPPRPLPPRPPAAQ

Take `CC(C)(C)c1ccc(OC(=O)c2ccc(NC(=N)N)cc2)cc1`: the results for the IC50 on Acrosin and at Serine protease 1 were 0.0285 µM and 0.0171 µM, respectively.

Consider `CCCCOc1ccc(OC(=O)c2ccc(NC(=N)N)cc2)cc1`, for which the results for the IC50 at Acrosin and at Serine protease 1 were 0.0114 µM and 0.0223 µM, respectively.

Regarding `COc1ccc(OC(=O)c2ccc(NC(=N)N)cc2)cc1`, the IC50 at Acrosin amounted to 0.0163 µM; at Serine protease 1 it was 0.019 µM.

Turning to `COc1ccccc1OC(=O)c1ccc(NC(=N)N)cc1`, the IC50 on Acrosin amounted to 0.0273 µM; at Serine protease 1 it was 0.0876 µM.

Turning to `COC(=O)c1ccccc1OC(=O)c1ccc(NC(=N)N)cc1`, the IC50 was determined as 0.0129 µM on Acrosin and 0.065 µM at Serine protease 1. The compound further yielded a 50% lethal dose (LD50) at 24 h in series [1] of 750 mg/kg.

Take `CC(C)c1ccc(OC(=O)c2ccc(NC(=N)N)cc2)cc1`: the IC50 on Acrosin came to 0.0066 µM; on Serine protease 1 it was 0.0172 µM.

On to `Cc1ccc(C(C)C)c(OC(=O)c2ccc(NC(=N)N)cc2)c1.Cc1ccc(S(=O)(=O)O)cc1`, for which the IC50 was found to be 0.3 µM on Acrosin and 0.5 µM on Serine protease 1. In series [1], this compound had an LD50 at 24 h of more than 2000 mg/kg.

As for `C=CCc1ccc(OC(=O)c2ccc(NC(=N)N)cc2)c(OC)c1`, the IC50 on Acrosin worked out at 0.0137 µM; on Serine protease 1, 0.0084 µM. In series [1], this compound gave an LD50 at 24 h of 870 mg/kg.

In the case of `N=C(N)Nc1ccc(C(=O)Oc2ccccc2)cc1`, the values for the IC50 at Acrosin and at Serine protease 1 were 0.0056 µM and 0.0234 µM, respectively.

Turning to `N=C(N)Nc1ccc(C(=O)Oc2cccc(C(F)(F)F)c2)cc1`, the IC50 stood at 0.0385 µM at Acrosin and 0.0922 µM on Serine protease 1.

Consider `Cc1ccc(OC(=O)c2ccc(NC(=N)N)cc2)cc1`, for which the IC50 is 0.0033 µM on Acrosin and 0.0195 µM at Serine protease 1.

Regarding `N#Cc1ccc(OC(=O)c2ccc(NC(=N)N)cc2)cc1`, the IC50 on Acrosin was 0.0012 µM; on Serine protease 1, 0.0016 µM.

Regarding `N=C(N)Nc1ccc(C(=O)Oc2ccc(C(F)(F)F)cc2)cc1`, the figures for the IC50 on Acrosin and on Serine protease 1 were 0.033 µM and 0.0164 µM, respectively.

As for `N=C(N)Nc1ccc(C(=O)Oc2ccc(Cl)cc2)cc1`, the IC50 at Acrosin was 0.003 µM; at Serine protease 1 it was 0.0082 µM.

As for `COc1cccc(OC(=O)c2ccc(NC(=N)N)cc2)c1`, the IC50 on Acrosin turned out to be 0.0176 µM; on Serine protease 1 it was 0.0165 µM.

With `N=C(N)Nc1ccc(C(=O)Oc2ccc(Br)cc2)cc1`, the IC50 amounted to 0.0035 µM at Acrosin and 0.0039 µM at Serine protease 1.

`CCCCCCc1ccc(OC(=O)c2ccc(NC(=N)N)cc2)cc1O`: the figures for the IC50 on Acrosin and on Serine protease 1 were 0.0997 µM and 0.0185 µM, respectively. The 50% lethal dose (LD50) at 24 h in series [1] was determined as 620 mg/kg.

In the case of `CC(=O)Nc1ccc(OC(=O)c2ccc(NC(=N)N)cc2)cc1.Cl`, the IC50 on Acrosin turned out to be 0.008 µM; at Serine protease 1, 0.0237 µM. Moreover, the median lethal dose (LD50) at 24 h in series [1] is 850 mg/kg.

On to `CCOC(=O)c1ccc(OC(=O)c2ccc(NC(=N)N)cc2)cc1.Cl`, for which the IC50 at Acrosin was 0.0093 µM; at Serine protease 1, 0.0016 µM. The same compound had a 50% lethal dose (LD50) at 24 h in series [1] of 300 mg/kg.

For `COC(=O)c1cccc(OC(=O)c2ccc(NC(=N)N)cc2)c1`, the IC50 on Acrosin was found to be 0.0054 µM; on Serine protease 1 it was 0.0271 µM.

Regarding `N#Cc1cccc(OC(=O)c2ccc(NC(=N)N)cc2)c1`, the IC50 at Acrosin turned out to be 0.0072 µM; on Serine protease 1, 0.0038 µM.

Turning to `Cl.N=C(N)Nc1ccc(C(=O)Oc2cccc3cccnc23)cc1`, the IC50 was found to be 0.0198 µM on Acrosin and 0.0277 µM at Serine protease 1. The LD50 at 24 h in series [1] is 240 mg/kg.

In the case of `Cl.N=C(N)Nc1ccc(C(=O)Oc2ccccc2C(N)=O)cc1`, the IC50 on Acrosin and at Serine protease 1 was 0.3 µM each time. The 50% lethal dose (LD50) at 24 h in series [1] is more than 1000 mg/kg.

For `COC(=O)c1ccc(OC(=O)c2ccc(NC(=N)N)cc2)cc1.Cl`, the results for the IC50 at Acrosin and on Serine protease 1 were 0.00067 µM and 0.0015 µM, respectively. In series [1], this compound came in with an LD50 at 24 h of 235 mg/kg.

Source of the values: ChEMBL document CHEMBL1123155, “Synthesis and inhibition of human acrosin and trypsin and acute toxicity of aryl 4-guanidinobenzoates” (J Med Chem, 1986).
